From PubChem BioAssay
Compounds with a hit are over-represented: about 2.2% of the library has one in this group of screens.
bCat nuc transl = modulators of beta-catenin nuclear translocation, primary screen, imaging, HeLa cells, immunofluorescence, high-content; nuclear translocation activity, % at 5 µM; 0.3% of 190,000 active; AID 1665, 2009;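 active means nuclear translocation activity above 50% at 5 µM, with a well cell count of 50 or more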;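 further: per-cell ratio of nuclear to cytoplasmic median beta-catenin stain intensity; plate controls were DMSO negative control for no effect and GSK-3 inhibitor IX positive control for full effect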
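test system = HeLa cells, endogenous beta-catenin | dosing = single 5 µM dose plus 0.02–20 µM confirmation series | times = compound treatment 24 h, 37°C, 5% CO2 | technique = beta-catenin immunofluorescence imaging with DAPI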
Ba/F3 V617F tox = reduced viability of JAK2V617F-dependent Ba/F3 cells, primary screen, JAK2V617F inhibitor project, cell-based, Ba/F3 EpoR-JAK2V617F, luminescence; ATP luminescence; inhibition, % at 5.6 µM; 1.1% of 220,000 active; AID 1446, 2008;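 active means inhibition above the campaign mean plus 3 SD over all tested compounds, cut at about 24% in these data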;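 further: cytokine-independent growth of Ba/F3 cells driven by EpoR plus mutant JAK2; 0% = DMSO-treated cells and 100% = JAK inhibitor I control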
IEC-6 cytotox = cytotoxicity in IEC-6 intestinal epithelial cells, primary screen, cytotoxicity control for KLF5 inhibitor project, cell-based, luminescence; IEC-6 cytotoxicity, luminescence viability; inhibition, % at 5 µM; 0.78% of 290,000 active; AID 1825, 2009; in the data active means inhibition above about 22%;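 further: 0% = plate median of test compound wells and 100% = cytotoxic reference compound wells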
BaF3 parental = parental Ba/F3 cell viability inhibition, counter-screen for JAK2V617F inhibitor project, murine pro-B, CellTiter-Glo luminescence | CellTiter-Glo ATP luminescence | inhibition, % at 5.6 µM | 1.1% of 220,000 active | AID 1486, 2009;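 active means inhibition above a per-campaign cutoff, the mean inhibition of all tested compounds plus 3 SD, cut at about 27% in these data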;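 further: 0% = DMSO wells and 100% = JAK Inhibitor I control wells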
APP transl inh = inhibitors of APP translation via 5'UTR reporter, primary screen, APP 5'UTR luciferase, SH-SY5Y cells; SH-SY5Y APP 5'UTR-luciferase reporter, luminescence; AID 1285, 2008; 0.82% of 190,000 active; inhibition, % at 2 µM;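 active means inhibition above a set limit, derived from the sample mean plus 3 SD, cut at about 45% in these data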
MT stabilize HCS = microtubule stabilizers in HeLa cells, primary screen, imaging, high-content imaging; HeLa tubulin immunostaining HCS, 24 h; share of cells brighter than vehicle mean+2SD; % tubulin-high responders, % at 10 µM; AID 2205, 2009; 0.83% of 200,000 active;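 active means plate Z-score above 3 for both tubulin-high and condensed-nucleus cell shares, with cell loss under 80%, at 10 µM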;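 further: anti alpha tubulin signal scored within the nucleus-defined area of each cell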
BaF3 parental 2 = parental Ba/F3 cell viability inhibition, counter-screen for JAK2V617F inhibitor project, murine pro-B, CellTiter-Glo luminescence; cells kept alive by added IL-3; 31% of 580 active; AID 1520, 2009; inhibition, % at 5.6 µM; shares compounds with Ba/F3 V617F tox;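 active means cell growth inhibition above the hit limit set in the earlier mutant JAK2 cell screen, cut at about 27% in these data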;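 further: plate controls were DMSO-treated cells for no effect and JAK Inhibitor I control wells for full effect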
JAK2V617F conf = viability loss in Ba/F3 EpoR-JAK2V617F cells, confirmation, JAK2V617F inhibitor project, cell-based, luminescence, triplicate; shares compounds with Ba/F3 V617F tox; CellTiter-Glo luminescence; inhibition, % at 5.6 µM; 66% of 580 active; AID 1521, 2009;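 active means mean inhibition above the hit cutoff derived in the earlier primary screen, cut at about 25% in these data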;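 further: 0% = DMSO-treated cells and 100% = JAK inhibitor I control wells; higher means lower luminescence from reduced cell ATP and viability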
Starred values were filed as active, the others as inactive.

For Nc1nc(CCl)nc(Nc2ccc3ccccc3c2)n1 the results were bCat nuc transl 20.6, Ba/F3 V617F tox 100.1*, IEC-6 cytotox 47.1*, BaF3 parental 24.3, BaF3 parental 2 8.7 and JAK2V617F conf 99.0*.
COC(=O)C(C(=O)OC)C(C)C(C(=O)OC)C(=O)OC was read as Ba/F3 V617F tox 61.0*, IEC-6 cytotox -3.7, BaF3 parental 11.6, APP transl inh 15.8, MT stabilize HCS 1.6, BaF3 parental 2 -6.1 and JAK2V617F conf -5.7.
CC(C)(C)NC(=O)/C(=C/c1ccco1)c1ccccc1 was read as bCat nuc transl -0.3, Ba/F3 V617F tox 0.7, IEC-6 cytotox 2.1, BaF3 parental 5.2, APP transl inh -12.9 and MT stabilize HCS 2.2.
CC(Sc1ncc(C(F)(F)F)cc1Cl)C(=O)NC(N)=O (centres undefined) was read as bCat nuc transl 5.3, Ba/F3 V617F tox 38.5*, IEC-6 cytotox -0.2, BaF3 parental 3.1, APP transl inh -14.0, MT stabilize HCS 2.3, BaF3 parental 2 0.1 and JAK2V617F conf -1.6.
For COc1cc2c(cc1NC(=O)c1cccc([N+](=O)[O-])c1C)oc1ccccc12 the results were bCat nuc transl 2.1, Ba/F3 V617F tox 53.4*, IEC-6 cytotox 5.9, BaF3 parental 1.3, APP transl inh -7.5, MT stabilize HCS 4.5, BaF3 parental 2 -5.3 and JAK2V617F conf 4.6.
Screening CCOC(=O)C1=C(C(F)(F)F)Nc2ncnn2C1c1ccc(OC)c(OC)c1OC (centres undefined) returned bCat nuc transl -0.5, Ba/F3 V617F tox -0.8, IEC-6 cytotox 5.5, BaF3 parental 2.1, APP transl inh -7.0 and MT stabilize HCS 2.0.
For CC1=NOC(=O)/C1=C\c1ccc(-c2cccc(Cl)c2)o1 the results were bCat nuc transl -0.8, Ba/F3 V617F tox 0.7, IEC-6 cytotox 6.0, BaF3 parental 0.8, APP transl inh 17.9 and MT stabilize HCS 3.1.
Cn1c(/C=N/Nc2nc3ccccc3[nH]2)nc2ccccc21 was read as bCat nuc transl -2.1, Ba/F3 V617F tox 5.8, IEC-6 cytotox 7.9, BaF3 parental 9.2, APP transl inh -34.8 and MT stabilize HCS 1.1.
For O=C(Nc1ncccn1)c1ccc([N+](=O)[O-])o1 the results were bCat nuc transl -1.8, Ba/F3 V617F tox -0.7, IEC-6 cytotox 5.7, BaF3 parental 4.0, APP transl inh -8.6 and MT stabilize HCS 1.9.
`COc1ccc(Nc2nc(N)nc(CCl)n2)cc1` gave bCat nuc transl 0.5, Ba/F3 V617F tox 45.2*, IEC-6 cytotox 5.5, BaF3 parental -1.0, BaF3 parental 2 -0.6 and JAK2V617F conf 65.5*.
Screening OC(c1cc(-c2ccc(Cl)cc2)nc2ccccc12)C1CCCCN1 (centres undefined) returned bCat nuc transl 35.6, Ba/F3 V617F tox 65.1*, IEC-6 cytotox 34.0*, BaF3 parental 1.8, BaF3 parental 2 4.7 and JAK2V617F conf 20.4.
Screening CC1=NN(S(=O)(=O)c2ccc(C)cc2)C(=O)c2ccccc2O1 returned bCat nuc transl -0.7, Ba/F3 V617F tox -2.4, IEC-6 cytotox -1.5 and BaF3 parental -7.7.
For CC(NC(=O)Cn1ncc(Cl)c(Cl)c1=O)C12CC3CC(CC(C3)C1)C2 (centres undefined) the results were bCat nuc transl 1.9, Ba/F3 V617F tox 62.6*, IEC-6 cytotox 25.4*, BaF3 parental 74.6*, APP transl inh 96.2* and MT stabilize HCS 4.6.
Screening Cc1ccc(-c2nc(Nc3ccc(O)cc3)c3ccccc3n2)cc1 returned IEC-6 cytotox 5.4.
`CCC(=O)OCCNc1cc(Sc2nc3ccccc3s2)c2nonc2c1[N+](=O)[O-]` gave Ba/F3 V617F tox -3.7, IEC-6 cytotox -1.7, BaF3 parental 2.8, APP transl inh 1.6 and MT stabilize HCS 2.0.
Screening CC(OC(=O)C1CSC2(c3ccc(F)cc3)CCC(=O)N12)C(=O)NC(N)=O (centres undefined) returned bCat nuc transl -1.2, Ba/F3 V617F tox 0.9, IEC-6 cytotox -8.1, BaF3 parental 7.0, APP transl inh -4.6 and MT stabilize HCS 2.5.
